The values that follow come from paper PMC10825549 (JID Innovations, 2023).

The test system of data set [1] is IFN-γ. Kind of data set: Human whole blood potency, blockade of IFN-γ. Particulars: unpublished data. It counts as cell-based.
Data set [2] relates to IL-4. As to the kind of experiment: Human whole blood potency, blockade of IL-4. Type of data set: cell-based. Particulars: unpublished data.
Data set [3] concerns the target CYP3A4 (Homo sapiens, UniProt P08684). As to the kind of experiment: Cytochrome P450 phenotyping. Particulars: recombinant human CYP3A4; with NADPH; 30 minutes; n = 1. It counts as in vitro ADME. The essentials:
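Recombinant human CYP3A4 was prepared at 100 nM, and a 2 μM dosing solution of test compound in DMSO was added on ice. After prewarming, 8 mM NADPH solution or blank buffer was added for 30 minutes. Acetonitrile with internal standard stopped the reaction. The plate was shaken and centrifuged, and the supernatant was analysed by LC-MS/MS; n = 1.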

Data set [4] deals with CYP2C9 (Homo sapiens, UniProt P11712). As to the kind of experiment: Cytochrome P450 phenotyping. Type of data set: in vitro ADME. Particulars: recombinant human CYP2C9; with NADPH; 30 minutes; n = 1. The essentials: (§1)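 Recombinant human CYPs prepared at CYP1A2 200 nM, CYP2B6/2C8 250 nM, CYP2C9 100 nM, CYP2D6 50 nM. Test compound added as 2 μM DMSO dosing solution on ice. Plate prewarmed, then 8 mM NADPH solution or blank buffer added. Incubation 60 min (1A2, 2B6, 2C8) or 30 min (2C9, 2D6). Stopped with acetonitrile plus internal standard; supernatant by LC-MS/MS; n = 1.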
Chain of CYP2C9 (P11712 whole entry): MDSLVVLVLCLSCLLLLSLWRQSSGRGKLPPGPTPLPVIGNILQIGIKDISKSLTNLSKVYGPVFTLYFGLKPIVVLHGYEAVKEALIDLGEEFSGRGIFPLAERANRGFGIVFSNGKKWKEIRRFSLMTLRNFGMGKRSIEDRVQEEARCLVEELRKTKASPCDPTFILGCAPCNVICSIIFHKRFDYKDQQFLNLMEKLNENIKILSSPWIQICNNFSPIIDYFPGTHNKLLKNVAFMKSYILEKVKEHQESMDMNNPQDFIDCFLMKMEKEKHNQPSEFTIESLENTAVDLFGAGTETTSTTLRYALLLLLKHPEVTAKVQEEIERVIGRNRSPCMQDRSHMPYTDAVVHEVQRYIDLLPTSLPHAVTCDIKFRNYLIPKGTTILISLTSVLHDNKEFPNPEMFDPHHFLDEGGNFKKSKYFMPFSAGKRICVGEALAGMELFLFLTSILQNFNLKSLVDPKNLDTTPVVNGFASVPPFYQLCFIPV

In data set [5] the target is CYP2D6 (Homo sapiens, UniProt P10635). Kind of data set: Cytochrome P450 phenotyping. Particulars: recombinant human CYP2D6; with NADPH; 30 minutes; n = 1. Type of data set: in vitro ADME. Put shortly:
as §1

Data set [6] deals with CYP2C8 (Homo sapiens, UniProt P10632). Kind of data set: Cytochrome P450 phenotyping. Type of data set: in vitro ADME. Particulars: recombinant human CYP2C8; with NADPH; 60 minutes; n = 1. Put shortly: as §1
Chain of CYP2C8 (P10632 whole entry): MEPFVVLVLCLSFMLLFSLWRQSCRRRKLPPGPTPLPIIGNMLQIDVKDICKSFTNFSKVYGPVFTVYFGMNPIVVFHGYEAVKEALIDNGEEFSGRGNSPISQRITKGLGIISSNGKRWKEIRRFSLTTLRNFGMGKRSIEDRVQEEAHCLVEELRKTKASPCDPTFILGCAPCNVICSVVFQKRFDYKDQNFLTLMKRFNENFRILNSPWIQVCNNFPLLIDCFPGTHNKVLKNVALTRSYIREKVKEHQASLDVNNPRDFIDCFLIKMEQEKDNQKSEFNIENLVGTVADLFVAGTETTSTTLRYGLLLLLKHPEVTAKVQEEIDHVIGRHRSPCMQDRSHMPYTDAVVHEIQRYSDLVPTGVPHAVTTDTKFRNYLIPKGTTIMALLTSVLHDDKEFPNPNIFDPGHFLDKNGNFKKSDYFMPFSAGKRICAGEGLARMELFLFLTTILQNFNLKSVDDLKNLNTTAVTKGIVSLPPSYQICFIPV
Data set [7] has as its target CYP1A2 (Homo sapiens, UniProt P05177). Kind of data set: Cytochrome P450 phenotyping. Particulars: recombinant human CYP1A2; with NADPH; 60 minutes; n = 1. Type of data set: in vitro ADME. The essentials:
as §1

Chain of CYP1A2 (P05177 whole entry): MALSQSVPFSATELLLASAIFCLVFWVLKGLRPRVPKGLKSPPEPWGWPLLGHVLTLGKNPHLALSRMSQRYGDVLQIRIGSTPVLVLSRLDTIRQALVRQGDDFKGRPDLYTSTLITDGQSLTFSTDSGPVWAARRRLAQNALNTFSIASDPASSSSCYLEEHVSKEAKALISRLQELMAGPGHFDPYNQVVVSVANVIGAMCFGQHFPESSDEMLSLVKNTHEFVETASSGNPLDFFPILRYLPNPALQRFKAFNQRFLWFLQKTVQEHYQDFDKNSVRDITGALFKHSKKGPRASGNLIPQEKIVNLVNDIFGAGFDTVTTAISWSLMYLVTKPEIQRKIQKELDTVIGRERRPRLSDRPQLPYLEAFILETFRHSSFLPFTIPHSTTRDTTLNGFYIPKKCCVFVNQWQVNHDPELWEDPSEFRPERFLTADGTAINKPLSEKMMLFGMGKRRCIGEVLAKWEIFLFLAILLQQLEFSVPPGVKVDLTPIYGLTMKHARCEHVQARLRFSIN
Chain of CYP2D6 (P10635 whole entry): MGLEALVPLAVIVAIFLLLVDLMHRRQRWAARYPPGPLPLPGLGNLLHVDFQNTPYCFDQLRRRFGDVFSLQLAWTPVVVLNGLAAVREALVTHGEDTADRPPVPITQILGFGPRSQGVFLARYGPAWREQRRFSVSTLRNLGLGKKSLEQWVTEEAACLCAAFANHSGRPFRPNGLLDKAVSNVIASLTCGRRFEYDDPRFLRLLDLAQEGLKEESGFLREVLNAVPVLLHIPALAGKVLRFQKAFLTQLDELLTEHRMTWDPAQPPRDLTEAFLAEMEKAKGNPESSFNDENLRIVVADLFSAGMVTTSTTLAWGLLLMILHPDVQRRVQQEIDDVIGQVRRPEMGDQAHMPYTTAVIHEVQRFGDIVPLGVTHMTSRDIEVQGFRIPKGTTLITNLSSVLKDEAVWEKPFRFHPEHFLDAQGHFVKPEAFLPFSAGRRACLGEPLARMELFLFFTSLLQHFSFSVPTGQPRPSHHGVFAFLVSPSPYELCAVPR
Chain of CYP3A4 (P08684 whole entry): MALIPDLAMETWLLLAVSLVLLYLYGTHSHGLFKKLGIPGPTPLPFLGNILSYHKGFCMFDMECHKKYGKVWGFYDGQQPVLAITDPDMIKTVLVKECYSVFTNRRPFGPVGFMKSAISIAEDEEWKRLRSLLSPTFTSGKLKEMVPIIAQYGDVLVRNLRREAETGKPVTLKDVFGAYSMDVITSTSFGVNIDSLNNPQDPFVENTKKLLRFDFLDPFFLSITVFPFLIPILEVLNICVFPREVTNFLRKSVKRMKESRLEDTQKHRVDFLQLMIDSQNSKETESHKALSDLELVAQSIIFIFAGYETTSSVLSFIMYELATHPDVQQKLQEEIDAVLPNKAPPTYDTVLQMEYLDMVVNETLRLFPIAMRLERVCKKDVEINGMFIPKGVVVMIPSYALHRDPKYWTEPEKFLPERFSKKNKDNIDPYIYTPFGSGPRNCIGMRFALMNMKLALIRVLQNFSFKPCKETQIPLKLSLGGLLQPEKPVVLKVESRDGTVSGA

On to `N#CC[C@H](C1CCCC1)n1cc(-c2ncnc3[nH]ccc23)cn1` [ruxolitinib], for which the “level required for blockade of IFN-γ (human whole blood potency)” value in data set [1] worked out at 305 nM. In data set [2], the “level required for blockade of IL-4 (human whole blood potency)” value amounted to 564 nM.

With `Cc1ncc2n1-c1ccc(Cl)cc1C(c1ccccc1F)=NC2` [midazolam, reference compound], in data set [3], the “Percentage Remaining” value is 0.252%.

Take `O=C(O)Cc1ccccc1Nc1c(Cl)cccc1Cl` [diclofenac]: in data set [4], the “Percentage Remaining” value amounted to 2.83%.

As to `CCc1cccc2cc(C(O)CNC(C)(C)C)oc12` (stereo not shown) [bufuralol], the “Percentage Remaining” value in data set [5] stood at 2.48%.

In the case of `CC(=O)O[C@H]1C(=O)[C@@]2(C)[C@H]([C@H](OC(=O)c3ccccc3)[C@]3(O)C[C@H](OC(=O)[C@H](O)[C@@H](NC(=O)c4ccccc4)c4ccccc4)C(C)=C1C3(C)C)[C@]1(OC(C)=O)CO[C@@H]1C[C@@H]2O` [paclitaxel, reference compound], the “Percentage Remaining” value in data set [6] was 0.852%.

As for `CCOc1ccc(NC(C)=O)cc1` [phenacetin, reference compound], the “Percentage Remaining” value in data set [7] stood at 15.1%.
